Reference: ChEMBL document CHEMBL4622835, “A novel potent metal-binding NDM-1 inhibitor was identified by fragment virtual, SPR and NMR screening” (Bioorg Med Chem, 2020)

Legend:
[1] = Inhibition of recombinant bacteria NDM-1 (I31 to K268 residues) expressed in Escherichia coli BL21 (DE3) cells incubated for 20 mins using meropenem as substrate
Procedure, shortened: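 NDM-1 (12 nM) preincubated with inhibitor for 20 min at room temperature, then meropenem (100 µM) added. Final buffer 50 mM hepes pH 7.24 with 2% DMSO. Absorbance read at 300 nm at 30 °C. Duplicate wells, three repeats. IC50 taken from percent loss of activity against inhibitor concentration; L-captopril as positive control.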

[2] = Binding affinity to recombinant bacteria NDM-1 (I31 to K268 residues)expressed in Escherichia coli BL21 (DE3) cells by SPR assay
Procedure, shortened: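 Tag-free NDM-1 at 50 µg/ml in pH 5.0 sodium acetate, amine-coupled to a CM7 chip (>8,000 RU). Biacore T200, 25 °C, 30 µL/min. Running buffer 10 mM Hepes pH 7.5, 150 mM NaCl, 100 µM ZnCl2, 2% DMSO (EDTA-2Na run without DMSO). Eight two-fold dilutions per compound. KD from a steady-state 1:1 fit, at least three runs.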

[3] = test system: Klebsiella pneumoniae; assay: Synergistic antibacterial activity against Klebsiella pneumoniae ATCC BAA-2470 cells expressing NDM-1 incubated for 20 to 24 hrs presence of meropenem by broth dilution method (Rvb >64 ug/ml); assay type: functional
Procedure, shortened: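 Broth microdilution in Mueller-Hinton broth, final inoculum about 5 × 10^5 CFU/mL. Test compound fixed at 100 µg/mL final (from 20 mg/mL DMSO stock). Meropenem in two-fold dilutions, 64 to 0.0625 µg/mL final. Plates held 20–24 h at 37 °C. MIC is the lowest meropenem concentration with no visible growth.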

[4] = Inhibition of bacteria NMD-1
[5] = Binding affinity to recombinant bacteria 15N labeled His-6-tagged NDM-1 (36 to 270 residues) expressed in Escherichia coli BL21 (DE3) cells by NMR analysis
Procedure, shortened: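 15N-labelled NDM-1 (0.11 mM or 0.165 mM) in 50 mM HEPES, 200 mM NaCl, pH 7.5, titrated with inhibitor from DMSO stock (20 mM or 50 mM). 1H-15N HSQC spectra recorded at 800 MHz, 298 K and 293 K. NDM-1:inhibitor mole ratios ran 1:0 to 1:15. Both di-Zn and apo (EDTA-stripped) forms were used; after the apo titrations, 2 equiv Zn2+ added.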

| IC50 [1] [µM] | MIC [3] [µg/mL] | Compound | Kd [2] [µM] | IC50 [4] [µM] | Kd [5] [µM] |
| --- | --- | --- | --- | --- | --- |
| 28.1 | > 64 | CC/C(=N\Nc1cccc2ccccc12)C(=O)O | 449 |  |  |
|  |  | N[C@@H](CN[C@@H](CN[C@@H](CC(=O)O)C(=O)O)C(=O)O)C(=O)O |  | 7 |  |
|  | > 64 | CC(C)(C)/C(=N\Nc1cccnc1)C(=O)O.Cl | > 1000 |  |  |
| 94.6 | > 64 | CC(C)(C)/C(=N\Nc1cccc2ccccc12)C(=O)O | 307 |  |  |
|  |  | C[C@@H](O)[C@H]1C(=O)N2C(C(=O)O)=C(S[C@@H]3CN[C@H](C(=O)N(C)C)C3)[C@H](C)[C@H]12 [MEROPENEM] | 75 |  |  |
| 390 |  | C[C@H](CS)C(=O)N1CCC[C@H]1C(=O)O [CAPTOPRIL] | 12 to 14.1 |  |  |
|  |  | O=c1c2ccccc2[se]n1-c1ccccc1 [EBSELEN] |  | 0.38 |  |
| 68.2 | 64 | CC/C(=N\Nc1cccc2cccnc12)C(=O)O.Cl | 275 |  |  |
|  | > 64 | C/C(=N\Nc1ccccc1)C(=O)O | 168 |  |  |
|  | > 64 | CC(C)(C)/C(=N\Nc1ccccc1)C(=O)O | 438 |  |  |
|  | > 64 | CC/C(=N\Nc1cccnc1)C(=O)O.Cl | > 1000 |  |  |
| > 500 | 64 | CC(C)(C)/C(=N\Nc1cccc2cccnc12)C(=O)O.Cl | 435 |  |  |
| 82.3 | > 64 | CCC/C(=N\Nc1cccc2cccnc12)C(=O)O.Cl | 221 |  |  |
|  | > 64 | CCC/C(=N\Nc1ccccc1)C(=O)O | 188 |  |  |
|  | > 64 | CC/C(=N\Nc1ccccc1)C(=O)O | 191 |  |  |
| 389 | > 64 | C/C(=N\Nc1cccc2ccccc12)C(=O)O | 255 |  |  |
| > 500 | 32 | CCC/C(=N\Nc1cccc2ccccc12)C(=O)O | > 1000 |  |  |
|  |  | NCCN[C@H]1CC[C@H](CC(=O)N[C@H]2Cc3cccc(C(=O)O)c3OB2O)CC1 |  | 0.01 |  |
|  | > 64 | CCC/C(=N\Nc1cccnc1)C(=O)O.Cl | 703 |  |  |
| 124 | > 64 | C/C(=N\Nc1cccc2cccnc12)C(=O)O.Cl | 219 to 290 |  | 620 |
|  |  | O=C(O)[C@@H]1CS[C@H]2CS[C@H](CS)N21 |  | 23 |  |
|  |  | O=C(O)CNC(=O)C(CS)Cc1ccccc1 (configuration not stated) [THIORPHAN] |  | 1.8 |  |
|  |  | NCc1ccc(C(=O)N[C@H]2Cc3cccc(C(=O)O)c3O[B-]2(O)O)cc1 |  | 0.029 |  |
|  | > 64 | C/C(=N\Nc1cccnc1)C(=O)O.Cl | > 1000 |  |  |

| Compound | IC50 [1] [µM] | MIC [3] [µg/mL] | Kd [2] [µM] | IC50 [4] [µM] | Kd [5] [µM] |
| --- | --- | --- | --- | --- | --- |
| O=C([O-])CN(CCN(CC(=O)[O-])CC(=O)O)CC(=O)O.[Na+].[Na+] [EDETATE DISODIUM ANHYDROUS] | 17.2 |  | > 1000 |  |  |
